The target of experiment [1] is Mast/stem cell growth factor receptor Kit (Homo sapiens) (UniProt P10721). The experiment is described as follows: Inhibition of wild-type human partial length autoinhibited KIT (Y545 to D952 residues) expressed in HEK293 cells assessed as residual activity at 1000 nM after 30 mins by Kinomescan method relative to control. The format is cell-based.
Experiment [2] deals with Serine/threonine-protein kinase Sgk2 (Homo sapiens) (UniProt Q9HBY8). The experiment is described as follows: Inhibition of wild-type human partial length SGK2 (L54 to C427 residues) expressed in HEK293 cells assessed as residual activity at 1000 nM after 30 mins by Kinomescan method relative to control. It is filed as cell-based.
The target in experiment [3] is Cyclin-dependent kinase 18 (Homo sapiens) (UniProt Q07002). The experiment is described as follows: Inhibition of wild-type human full length PCTK3 (M3 to F474 residues) expressed in Escherichia coli BL21 assessed as residual activity at 1000 nM after 30 mins by Kinomescan method relative to control. The method, boiled down:
(§1)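 Single-concentration screen at 1 µM across a 456-kinase KINOMEscan panel. The read-out is Percent Control for each kinase.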

Experiment [4] concerns the target SNF-related serine/threonine-protein kinase (Homo sapiens) (UniProt Q9NRH2). Nature of the experiment: Inhibition of wild-type human partial length SNRK (M1 to E339 residues) expressed in HEK293 cells assessed as residual activity at 1000 nM after 30 mins by Kinomescan method relative to control. It is filed as cell-based.
In experiment [5] the test system is Epidermal growth factor receptor (Homo sapiens), P00533 [UNDEFINED MUTATION]. The experiment is described as follows: Inhibition of human partial length EGFR S752-I759del mutant expressed in Escherichia coli BL21 assessed as residual activity at 1000 nM after 30 mins by Kinomescan method relative to control. The method, boiled down: (§2)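 KINOMEscan binding panel of 456 kinases, with the test compound at a single concentration of 1 µM. Read-out is Percent Control.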

For experiment [6], the target named is Serine/threonine-protein kinase PLK2 (Homo sapiens) (UniProt Q9NYY3). Nature of the experiment: Inhibition of wild-type human partial length PLK2 (H58 to F354 residues) expressed in HEK293 cells assessed as residual activity at 1000 nM after 30 mins by Kinomescan method relative to control. The format is cell-based.
Experiment [7] concerns Epidermal growth factor receptor (Homo sapiens), P00533 [UNDEFINED MUTATION]. The experiment is described as follows: Inhibition of human partial length EGFR L747-T751del/Sins mutant expressed in Escherichia coli BL21 assessed as residual activity at 1000 nM after 30 mins by Kinomescan method relative to control. The method, boiled down: as §2
The target of experiment [8] is TGF-beta receptor type-2 (Homo sapiens) (UniProt P37173). Nature of the experiment: Inhibition of wild-type human partial length TGFBR2 (I218 to K567 residues) expressed in Escherichia coli BL21 assessed as residual activity at 1000 nM after 30 mins by Kinomescan method relative to control.
For experiment [9], the target named is Mitogen-activated protein kinase kinase kinase 11 (Homo sapiens) (UniProt Q16584). The experiment is described as follows: Inhibition of wild-type human partial length MLK3 (I77 to W399 residues) expressed in Escherichia coli BL21 assessed as residual activity at 1000 nM after 30 mins by Kinomescan method relative to control.
The target in experiment [10] is Phosphatidylinositol 4,5-bisphosphate 3-kinase catalytic subunit alpha isoform (Homo sapiens) (UniProt P42336). Nature of the experiment: Inhibition of wild-type human partial length PIK3CA (R108 to N1068 residues) expressed in HEK293 cells assessed as residual activity at 1000 nM after 30 mins by Kinomescan method relative to control. The format is cell-based.
Experiment [11] has as its target SRSF protein kinase 3 (Homo sapiens) (UniProt Q9UPE1). The experiment is described as follows: Inhibition of wild-type human partial length SRPK3 (P41 to P567 residues) expressed in Escherichia coli BL21 assessed as residual activity at 1000 nM after 30 mins by Kinomescan method relative to control.
The target of experiment [12] is Homeodomain-interacting protein kinase 3 (Homo sapiens) (UniProt Q9H422). Nature of the experiment: Inhibition of wild-type human partial length HIPK3 (M153 to N562 residues) expressed in HEK293 cells assessed as residual activity at 1000 nM after 30 mins by Kinomescan method relative to control. The format is cell-based.
The target in experiment [13] is Serine/threonine-protein kinase 3 (Homo sapiens) (UniProt Q13188). The experiment is described as follows: Inhibition of wild-type human partial length MST2 (D17 to E318 residues) expressed in Escherichia coli BL21 assessed as residual activity at 1000 nM after 30 mins by Kinomescan method relative to control.
Experiment [14] deals with Serine/threonine-protein kinase TNNI3K (Homo sapiens) (UniProt Q59H18). Nature of the experiment: Inhibition of wild-type human full length TNNI3K (M1 to S835 residues) expressed in Escherichia coli BL21 assessed as residual activity at 1000 nM after 30 mins by Kinomescan method relative to control.
In experiment [15] the target is Receptor tyrosine-protein kinase erbB-3 (Homo sapiens) (UniProt P21860). Nature of the experiment: Inhibition of wild-type human partial length ERBB3 (G684 to A987 residues) expressed in HEK293 cells assessed as residual activity at 1000 nM after 30 mins by Kinomescan method relative to control. The format is cell-based.
In experiment [16] the target is Tyrosine-protein kinase JAK2 (Homo sapiens) (UniProt O60674). The experiment is described as follows: Inhibition of wild-type human partial length JAK2 JH1 catalytic domain (A829 to G1132 residues) expressed in HEK293 cells assessed as residual activity at 1000 nM after 30 mins by Kinomescan method relative to control. It is filed as cell-based.
Experiment [17] deals with cGMP-dependent protein kinase 2 (Homo sapiens) (UniProt Q13237). Nature of the experiment: Inhibition of wild-type human partial length PRKG2 (S422 to F762 residues) expressed in HEK293 cells assessed as residual activity at 1000 nM after 30 mins by Kinomescan method relative to control. The format is cell-based.
Experiment [18] has as its target 3-phosphoinositide-dependent protein kinase 1 (Homo sapiens) (UniProt O15530). The experiment is described as follows: Inhibition of wild-type human full length PDPK1 (M1 to Q556 residues) expressed in Escherichia coli BL21 assessed as residual activity at 1000 nM after 30 mins by Kinomescan method relative to control. Put shortly: as §1
The subject of experiment [19] is Tyrosine-protein kinase ABL1 (Homo sapiens), P00519 [E255K]. The experiment is described as follows: Inhibition of human phosphorylated ABL1 E255K mutant (S229 to K512 residues) expressed in HEK293 cells assessed as residual activity at 1000 nM after 30 mins by Kinomescan method relative to control. The format is cell-based. The method, boiled down:
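Single-point screen at a fixed 1 µM, run within a 456-kinase DiscoveRx KINOMEscan panel. Each kinase's read-out is Percent Control, i.e. signal relative to a control without compound. Hits were scored by a Percent Control < 35 cut-off, and an S(35) selectivity score was calculated across the non-mutant kinases.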

Experiment [20] has as its target Ribosomal protein S6 kinase alpha-4 (Homo sapiens) (UniProt O75676). The experiment is described as follows: Inhibition of wild-type human partial length C-terminal RPS6KA4 kinase domain 2 (M375 to T705 residues) expressed in HEK293 cells assessed as residual activity at 1000 nM after 30 mins by Kinomescan method relative to control. It is filed as cell-based.
Experiment [21] addresses Serine/threonine-protein kinase Nek1 (Homo sapiens) (UniProt Q96PY6). Nature of the experiment: Inhibition of wild-type human partial length NEK1 (M1 to K278 residues) expressed in Escherichia coli BL21 assessed as residual activity at 1000 nM after 30 mins by Kinomescan method relative to control.

Epidermal growth factor receptor (Homo sapiens), P00533 [UNDEFINED MUTATION], sequence (P00533 whole entry, looked up, stated change not applied, the tested form may be a part): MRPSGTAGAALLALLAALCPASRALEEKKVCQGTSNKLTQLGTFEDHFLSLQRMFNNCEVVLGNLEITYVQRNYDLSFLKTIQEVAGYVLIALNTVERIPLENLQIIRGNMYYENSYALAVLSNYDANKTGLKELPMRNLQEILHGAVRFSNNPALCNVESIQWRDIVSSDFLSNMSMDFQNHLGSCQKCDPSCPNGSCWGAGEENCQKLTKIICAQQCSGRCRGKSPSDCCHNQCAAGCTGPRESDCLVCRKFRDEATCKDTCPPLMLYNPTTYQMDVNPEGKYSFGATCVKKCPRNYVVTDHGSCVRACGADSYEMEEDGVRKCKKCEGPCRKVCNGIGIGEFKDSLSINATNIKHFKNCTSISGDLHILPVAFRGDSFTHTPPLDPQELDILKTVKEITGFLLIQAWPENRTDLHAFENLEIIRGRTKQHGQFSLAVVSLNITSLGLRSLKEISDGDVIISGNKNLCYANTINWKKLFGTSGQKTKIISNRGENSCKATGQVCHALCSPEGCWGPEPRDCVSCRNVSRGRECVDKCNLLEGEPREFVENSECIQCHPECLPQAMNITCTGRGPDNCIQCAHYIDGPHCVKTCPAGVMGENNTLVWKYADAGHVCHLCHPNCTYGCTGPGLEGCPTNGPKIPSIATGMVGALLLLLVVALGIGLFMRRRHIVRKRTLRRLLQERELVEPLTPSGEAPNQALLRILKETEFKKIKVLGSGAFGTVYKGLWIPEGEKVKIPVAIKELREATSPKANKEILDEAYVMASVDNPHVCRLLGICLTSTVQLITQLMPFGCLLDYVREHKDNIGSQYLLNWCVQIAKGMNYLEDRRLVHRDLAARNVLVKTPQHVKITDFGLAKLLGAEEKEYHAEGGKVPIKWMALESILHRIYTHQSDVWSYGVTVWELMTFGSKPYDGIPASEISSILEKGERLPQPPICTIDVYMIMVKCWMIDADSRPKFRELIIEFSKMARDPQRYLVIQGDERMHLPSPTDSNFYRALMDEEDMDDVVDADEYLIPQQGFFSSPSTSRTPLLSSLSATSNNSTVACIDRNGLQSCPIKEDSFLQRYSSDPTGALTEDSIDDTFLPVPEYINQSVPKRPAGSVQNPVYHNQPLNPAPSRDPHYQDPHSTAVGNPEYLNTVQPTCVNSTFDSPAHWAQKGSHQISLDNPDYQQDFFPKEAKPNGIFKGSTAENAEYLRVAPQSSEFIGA
Serine/threonine-protein kinase 3 (Homo sapiens), sequence (Q13188 whole entry, the tested form may be a part): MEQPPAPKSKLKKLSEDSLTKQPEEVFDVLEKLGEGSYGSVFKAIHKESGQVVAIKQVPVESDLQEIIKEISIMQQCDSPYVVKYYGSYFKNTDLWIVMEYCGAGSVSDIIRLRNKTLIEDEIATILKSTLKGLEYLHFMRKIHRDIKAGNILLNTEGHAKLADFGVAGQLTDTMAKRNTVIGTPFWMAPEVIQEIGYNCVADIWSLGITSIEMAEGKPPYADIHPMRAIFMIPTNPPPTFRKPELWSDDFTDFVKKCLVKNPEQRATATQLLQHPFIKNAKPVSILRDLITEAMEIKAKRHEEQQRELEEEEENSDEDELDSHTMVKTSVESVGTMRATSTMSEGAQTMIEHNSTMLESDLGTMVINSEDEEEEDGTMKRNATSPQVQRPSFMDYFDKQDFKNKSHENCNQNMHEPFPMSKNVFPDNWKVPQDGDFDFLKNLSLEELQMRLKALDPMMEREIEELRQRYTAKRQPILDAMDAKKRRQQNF
SRSF protein kinase 3 (Homo sapiens), sequence (Q9UPE1 whole entry, the tested form may be a part): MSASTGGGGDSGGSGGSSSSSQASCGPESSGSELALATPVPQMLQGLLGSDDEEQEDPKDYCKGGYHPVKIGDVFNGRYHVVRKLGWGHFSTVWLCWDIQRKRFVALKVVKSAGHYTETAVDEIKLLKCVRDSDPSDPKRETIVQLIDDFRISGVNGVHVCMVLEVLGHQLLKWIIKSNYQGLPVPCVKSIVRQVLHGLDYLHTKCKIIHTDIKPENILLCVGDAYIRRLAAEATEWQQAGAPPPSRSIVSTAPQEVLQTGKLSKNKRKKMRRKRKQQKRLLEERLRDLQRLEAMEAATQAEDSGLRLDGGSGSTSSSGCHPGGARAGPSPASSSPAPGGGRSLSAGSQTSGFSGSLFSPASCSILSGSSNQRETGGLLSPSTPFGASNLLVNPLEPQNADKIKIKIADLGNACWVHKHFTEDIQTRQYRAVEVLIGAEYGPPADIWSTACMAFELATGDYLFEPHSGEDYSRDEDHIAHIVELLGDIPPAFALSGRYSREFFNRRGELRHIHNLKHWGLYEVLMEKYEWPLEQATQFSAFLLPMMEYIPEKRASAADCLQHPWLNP
Tyrosine-protein kinase ABL1 (Homo sapiens), P00519 [E255K], sequence (P00519 whole entry E255K, the tested form may be a part): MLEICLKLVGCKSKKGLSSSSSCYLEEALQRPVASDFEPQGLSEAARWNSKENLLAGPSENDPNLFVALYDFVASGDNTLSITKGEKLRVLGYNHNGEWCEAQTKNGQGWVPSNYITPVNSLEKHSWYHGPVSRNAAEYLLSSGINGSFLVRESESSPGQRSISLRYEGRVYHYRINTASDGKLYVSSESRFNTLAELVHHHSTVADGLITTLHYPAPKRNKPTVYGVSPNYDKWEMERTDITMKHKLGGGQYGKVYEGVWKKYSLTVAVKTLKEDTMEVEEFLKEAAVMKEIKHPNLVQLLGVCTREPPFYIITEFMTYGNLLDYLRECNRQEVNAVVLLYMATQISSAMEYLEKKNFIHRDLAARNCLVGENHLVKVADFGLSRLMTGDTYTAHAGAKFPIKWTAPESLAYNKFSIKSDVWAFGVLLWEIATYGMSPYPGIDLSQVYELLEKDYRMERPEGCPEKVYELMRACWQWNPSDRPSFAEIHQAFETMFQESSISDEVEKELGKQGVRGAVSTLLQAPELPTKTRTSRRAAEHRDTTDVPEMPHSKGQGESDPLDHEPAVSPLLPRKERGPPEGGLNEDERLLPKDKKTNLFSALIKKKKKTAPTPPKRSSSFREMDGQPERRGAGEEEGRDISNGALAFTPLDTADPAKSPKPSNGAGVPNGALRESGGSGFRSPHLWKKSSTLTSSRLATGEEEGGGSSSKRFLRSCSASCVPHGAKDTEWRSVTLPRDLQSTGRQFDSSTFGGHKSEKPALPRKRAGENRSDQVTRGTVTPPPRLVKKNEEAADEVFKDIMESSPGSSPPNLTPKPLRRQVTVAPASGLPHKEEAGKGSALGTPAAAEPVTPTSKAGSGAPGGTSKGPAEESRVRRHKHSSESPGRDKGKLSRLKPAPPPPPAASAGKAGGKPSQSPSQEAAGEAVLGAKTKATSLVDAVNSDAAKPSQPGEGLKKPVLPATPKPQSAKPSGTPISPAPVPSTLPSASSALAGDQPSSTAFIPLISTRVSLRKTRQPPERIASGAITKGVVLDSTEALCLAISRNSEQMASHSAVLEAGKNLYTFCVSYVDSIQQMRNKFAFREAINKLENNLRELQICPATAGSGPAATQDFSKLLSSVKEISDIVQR
Cyclin-dependent kinase 18 (Homo sapiens), sequence (Q07002 whole entry, the tested form may be a part): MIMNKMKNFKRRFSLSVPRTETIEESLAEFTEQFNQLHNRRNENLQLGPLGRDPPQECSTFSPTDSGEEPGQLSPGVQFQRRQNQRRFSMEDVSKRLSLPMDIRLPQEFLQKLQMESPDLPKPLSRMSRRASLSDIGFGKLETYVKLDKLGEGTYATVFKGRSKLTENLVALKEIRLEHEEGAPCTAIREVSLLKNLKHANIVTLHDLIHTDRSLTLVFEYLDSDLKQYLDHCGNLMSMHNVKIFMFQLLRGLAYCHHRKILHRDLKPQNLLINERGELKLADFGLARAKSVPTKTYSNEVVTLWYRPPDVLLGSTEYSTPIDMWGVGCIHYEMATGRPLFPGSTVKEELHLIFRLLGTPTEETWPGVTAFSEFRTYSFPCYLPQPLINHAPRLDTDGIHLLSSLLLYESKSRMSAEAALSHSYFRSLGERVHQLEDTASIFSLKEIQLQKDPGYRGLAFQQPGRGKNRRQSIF
3-phosphoinositide-dependent protein kinase 1 (Homo sapiens), sequence (O15530 whole entry, the tested form may be a part): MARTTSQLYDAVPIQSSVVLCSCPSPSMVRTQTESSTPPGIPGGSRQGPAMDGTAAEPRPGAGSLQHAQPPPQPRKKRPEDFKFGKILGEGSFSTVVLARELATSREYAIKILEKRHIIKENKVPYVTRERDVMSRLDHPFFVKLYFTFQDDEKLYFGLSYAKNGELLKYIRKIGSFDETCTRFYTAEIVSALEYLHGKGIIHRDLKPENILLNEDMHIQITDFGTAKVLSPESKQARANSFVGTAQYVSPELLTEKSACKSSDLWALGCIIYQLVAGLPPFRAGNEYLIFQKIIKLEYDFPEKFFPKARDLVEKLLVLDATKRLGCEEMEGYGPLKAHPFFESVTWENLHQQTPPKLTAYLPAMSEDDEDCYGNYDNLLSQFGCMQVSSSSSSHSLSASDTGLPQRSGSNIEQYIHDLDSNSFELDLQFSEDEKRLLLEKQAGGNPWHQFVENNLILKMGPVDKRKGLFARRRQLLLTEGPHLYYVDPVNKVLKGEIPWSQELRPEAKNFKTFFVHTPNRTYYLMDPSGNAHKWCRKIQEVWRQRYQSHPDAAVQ
Serine/threonine-protein kinase Sgk2 (Homo sapiens), sequence (Q9HBY8 whole entry, the tested form may be a part): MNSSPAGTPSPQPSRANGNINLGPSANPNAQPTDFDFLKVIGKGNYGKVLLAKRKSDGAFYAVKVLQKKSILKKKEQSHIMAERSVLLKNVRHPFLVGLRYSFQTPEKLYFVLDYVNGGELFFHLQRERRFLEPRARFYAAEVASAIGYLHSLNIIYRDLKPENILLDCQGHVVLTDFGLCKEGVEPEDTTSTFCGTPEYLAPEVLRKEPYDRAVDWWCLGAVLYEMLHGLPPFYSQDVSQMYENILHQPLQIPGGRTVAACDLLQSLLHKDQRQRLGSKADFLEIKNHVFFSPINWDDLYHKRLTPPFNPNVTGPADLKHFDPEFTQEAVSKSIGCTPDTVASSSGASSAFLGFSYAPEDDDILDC

`COc1cc(OC)c(Cl)c(N2Cc3cnc(Nc4ccc(F)cc4)nc3N(C3CCN(C(=O)/C=C/CN(C)C)CC3)C2=O)c1Cl`: the Activity came to 90% in [1]; 100% in experiment [2]; 93% in [3]; 100% in experiment [4]; 71% in [5]; 100% in [6]. Moreover, the Activity in experiment [7] amounted to 95%; in experiment [8], 91%; in [9] it was 83%; in experiment [10], 100%; in experiment [11], 86%; in [12], 100%. Besides, the Activity amounted to 64% in experiment [13]; 100% in experiment [14]; 100% in experiment [15]; 100% in [16]; 100% in experiment [17]; 67% in [18]. Also, the Activity in experiment [19] is 48%; in experiment [20], 93%; in experiment [21] it was 73%.

These data come from ChEMBL document CHEMBL4043093, “2-Oxo-3, 4-dihydropyrimido[4, 5-d]pyrimidinyl derivatives as new irreversible pan fibroblast growth factor receptor (FGFR) inhibitors” (Eur J Med Chem, 2017).
